Calls of active or inactive are those of the source. The calls are words filed in the database; no cut-off is given here.
Columns and labels:
[1] = Cytotoxicity against human PC3 cells after 48 hrs by MTT assay; format: functional, cell-based, PC-3; conditions: Homo sapiens, PC-3, 48 h; read-out: IC50
Procedure, shortened: (§1)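 Tumor cells in log phase in RPMI 1640 + 10% FBS, seeded at 3×10^4 cells mL-1 and incubated 24 h (37 °C, 5% CO2). Test samples added at pre-set concentrations (6 wells each), doxorubicin as reference; 48 h exposure. MTT (2.5 mg·mL-1 in PBS) added for 4 h, formazan dissolved in DMSO, A570 read.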

Bcap37 = assay: Cytotoxicity against human Bcap37 cells after 48 hrs by MTT assay; format: functional, cell-based; procedure, shortened: as §1
[2] = Cytotoxicity against human MGC803 cells after 48 hrs by MTT assay; format: functional, cell-based, MGC-803; procedure, shortened: as §1
HepG2 [3] = assay: Cytotoxicity against human HepG2 cells after 48 hrs by MTT assay; format: functional, cell-based; procedure, shortened: as §1
[4] = target: T1, Telomerase reverse transcriptase (Homo sapiens, UniProt O14746); assay: Inhibition of telomerase in human MGC-803 cells upto 60 uM after 24 hrs by TRAP-PCR-ELISA assay; format: cell-based
Procedure, shortened: (§2)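 Cells lysed in RIPA on ice for 30 min; extract incubated with TRAP mix at 25 °C for 30 min, then 35 PCR cycles. Products hybridized to DIG probe, captured on streptavidin, detected with peroxidase anti-DIG at 490 nm; mean±SD.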

[5] = Cytotoxicity against human GES-1 cells after 48 hrs by MTT assay; format: cell-based; conditions: GES1, 48 h
Procedure, shortened: (§3)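 Human normal gastric mucosa GES-1 and liver L-02 cells; MTT assay; IC50 expressed in mM as mean of triplicate experiments.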

[6] = Cytotoxicity against human L02 cells after 48 hrs by MTT assay; format: cell-based; conditions: L02, 48 h; procedure, shortened: as §3
[7] = target: T1, Telomerase reverse transcriptase; assay: Inhibition of telomerase in human MGC-803 cells after 24 hrs by TRAP-PCR-ELISA assay; format: cell-based; procedure, shortened: as §2
CCRF S-180 [8] = assay: Antitumor activity against mouse S180 cells xenografted in Kunming mouse assessed as tumor weight at 60 mg/kg/day, QD administered via oral gavage for 10 consecutive days (reference value: 1.98 +/- 0.22g); format: functional
Procedure, shortened: (§4)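 Kunming mice (20 ± 2 g) inoculated subcutaneously in right front armpit with seven-day-old ascites (0.2 ml, 2 × 10^6 cells). 24 h later randomized, 10 per group; oral gavage 60 mg/kg/day or normal saline (10 mL/kg) once daily for ten days. Sacrificed day 11; tumors and mice weighed. Inhibition rate = (Wcontrol − Wtreated)/Wcontrol × 100%.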

CCRF S-180 [9] = assay: Antitumor activity against mouse S180 cells xenografted in Kunming mouse assessed as inhibition of tumor growth at 60 mg/kg/day, QD administered via oral gavage for 10 consecutive days; format: functional; conditions: CCRF S-180, po, read-out: TGI; procedure, shortened: as §4
HepG2 [10] = assay: Antitumor activity against human HepG2 cells xenografted in Kunming mouse assessed as inhibition of tumor growth at 60 mg/kg/day, QD administered via oral gavage for 10 consecutive days; format: functional; conditions: read-out: TGI; procedure, shortened: as §4
Mus musculus [11] = assay: Toxicity in mouse S180 cells xenografted Kunming mouse assessed as body weight at 60 mg/kg/day, QD administered via oral gavage for 10 consecutive days measured on day 11 (reference value: 23.84 +/- 2.11g); format: organism-based, CCRF S-180; conditions: in vivo; procedure, shortened: as §4
Mus musculus [12] = assay: Toxicity in human HepG2 cells xenografted Kunming mouse assessed as body weight at 60 mg/kg/day, QD administered via oral gavage for 10 consecutive days measured on day 11 (reference value: 25 +/- 1.65g); format: organism-based; conditions: in vivo; procedure, shortened: as §4
Mus musculus [13] = assay: Toxicity in Kunming mouse xenografted with mouse EAC cells assessed as body weight at 60 mg/kg/day, QD administered via oral gavage for 10 consecutive days measured on day 11 (reference value: 19.52 +/- 1.17g); format: organism-based, Ehrlich; conditions: in vivo
[14] = Antitumor activity against mouse EAC cells xenografted in Kunming mouse assessed as survival time at 60 mg/kg/day, QD administered via oral gavage for 10 consecutive days days (reference value: 16.6 +/- 2.02days); format: functional, Ehrlich
Procedure, shortened: (§5)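 EAC cells were grown in RPMI-1640 with 10% heat-inactivated FBS and were kept as ascites by passaging 0.2 mL (2 × 10^6 cells) between mice. Kunming mice weighing 20 ± 2 g were used. Survival was followed by mortality. Mean survival time is the sum of each mouse's survival days divided by the number of mice. %ILS is the […].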

[15] = Antitumor activity against mouse EAC cells xenografted in Kunming mouse assessed as prolongation of survival time at 60 mg/kg/day, QD administered via oral gavage for 10 consecutive days days relative to untreated control; format: functional; conditions: Ehrlich; procedure, shortened: as §5
HepG2 [16] = assay: Antitumor activity against human HepG2 cells xenografted in Kunming mouse assessed as tumor weight at 60 mg/kg/day, QD administered via oral gavage for 10 consecutive days (reference value: 1.93 +/- 0.20g)
[17] = Homo sapiens, Bcap37, 48 h, read-out: IC50
[18] = Homo sapiens, MGC-803, 48 h, read-out: IC50
[19] = Homo sapiens, HepG2, 48 h, read-out: IC50

T1 sequence (O14746 whole entry): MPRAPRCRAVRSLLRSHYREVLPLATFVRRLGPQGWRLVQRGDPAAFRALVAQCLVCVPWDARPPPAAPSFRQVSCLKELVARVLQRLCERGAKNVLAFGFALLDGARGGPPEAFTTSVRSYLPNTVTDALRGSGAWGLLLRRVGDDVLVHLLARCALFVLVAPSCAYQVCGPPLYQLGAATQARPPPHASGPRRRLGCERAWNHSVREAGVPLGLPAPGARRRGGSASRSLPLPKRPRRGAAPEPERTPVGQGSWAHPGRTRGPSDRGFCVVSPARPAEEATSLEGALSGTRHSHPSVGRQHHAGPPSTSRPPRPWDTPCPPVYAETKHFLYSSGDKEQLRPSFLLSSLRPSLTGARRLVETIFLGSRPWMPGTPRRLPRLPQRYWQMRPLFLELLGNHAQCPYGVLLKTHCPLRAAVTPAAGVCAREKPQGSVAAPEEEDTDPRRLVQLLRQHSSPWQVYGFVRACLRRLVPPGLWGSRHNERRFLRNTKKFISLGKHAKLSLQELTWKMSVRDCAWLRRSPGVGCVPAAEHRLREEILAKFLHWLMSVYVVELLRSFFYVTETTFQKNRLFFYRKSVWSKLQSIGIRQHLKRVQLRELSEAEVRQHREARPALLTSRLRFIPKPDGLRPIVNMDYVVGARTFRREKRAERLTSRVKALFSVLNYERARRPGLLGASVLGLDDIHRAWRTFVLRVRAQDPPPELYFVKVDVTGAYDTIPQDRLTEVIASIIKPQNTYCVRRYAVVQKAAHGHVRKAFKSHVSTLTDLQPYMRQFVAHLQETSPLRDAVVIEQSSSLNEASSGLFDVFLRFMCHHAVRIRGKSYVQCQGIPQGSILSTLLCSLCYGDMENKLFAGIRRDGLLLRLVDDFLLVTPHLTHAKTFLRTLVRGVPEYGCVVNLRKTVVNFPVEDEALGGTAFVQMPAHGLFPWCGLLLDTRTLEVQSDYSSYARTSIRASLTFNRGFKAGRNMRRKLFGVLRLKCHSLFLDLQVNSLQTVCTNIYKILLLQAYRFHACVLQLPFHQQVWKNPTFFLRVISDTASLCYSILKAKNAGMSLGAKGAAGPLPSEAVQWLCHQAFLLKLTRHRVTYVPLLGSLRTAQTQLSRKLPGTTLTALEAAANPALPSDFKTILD

Compound	IC50 [1]	IC50 (Bcap37; [17])	IC50 [2, 18]	IC50 (HepG2 [3]; [19])	IC50 [5]	IC50 [6]	IC50 [7]	further results
CCN(CC)CC(=O)N1N=C(C)CC1c1ccccc1OC(C)=O (configuration not stated)	51.2 µM	44.2 µM	29.5 µM	33.2 µM	–	–	–	inhibition [4]: inactive
O=C(CCl)N1N=C(c2cc3ccccc3oc2=O)CC1c1ccccc1 (configuration not stated)	2.98 µM	26.7 µM	2.02 µM	2.98 µM	2110 µM	1280 µM	2.27 µM	–
CC1=NN(S(=O)(=O)c2ccc(C)cc2)C(c2cc(Br)cc(Br)c2O)C1 (configuration not stated)	51.2 µM	–	–	–	–	–	–	IC50 (Bcap37; bcap37): Not Active; IC50 ([2]; mgc-803): Not Active; IC50 (HepG2 [3]; hepg2): Not Active; inhibition [4]: inactive
CCC(=O)N1N=C(c2cc3ccccc3oc2=O)CC1c1ccccc1 (configuration not stated)	4.37 µM	46.3 µM	5.3 µM	9.61 µM	–	–	3.63 µM	–
CCNCC(=O)N1N=C(c2cc3ccccc3oc2=O)CC1c1ccccc1 (configuration not stated)	5.58 µM	6.49 µM	26.6 µM	30.6 µM	–	–	6.68 µM	–
CCCNCC(=O)N1N=C(c2cc3ccccc3oc2=O)CC1c1ccccc1 (configuration not stated)	7.27 µM	25.2 µM	4.88 µM	10.8 µM	–	–	9.32 µM	–
CC(=O)Oc1ccccc1C1CC(C)=NN1C(=O)CN1CCCC1 (configuration not stated)	6.21 µM	5.21 µM	6.51 µM	5.09 µM	–	–	6.3 µM	–
CC1=NN(C(=O)CN2CCCCC2)C(c2ccccc2O)C1 (configuration not stated)	5.89 µM	33.1 µM	4.31 µM	3.02 µM	1290 µM	1800 µM	4.63 µM	Activity (CCRF S-180 [8]): 1.1 g; inhibition in vivo at 60 mg/kg/day (CCRF S-180 [9]): 44.4%; inhibition in vivo at 60 mg/kg/day (HepG2 [10]): 39.4%; Activity (Mus musculus [11]): 24.89 g; Activity (Mus musculus [12]): 26 g; Activity (Mus musculus [13]): 19.3 g; Survival [14]: 23.41 days; survival at 60 mg/kg/day [15]: 41%; Activity (HepG2 [16]): 1.17 g
CC(C)NCC(=O)N1N=C(c2cc3ccccc3oc2=O)CC1c1ccccc1 (configuration not stated)	1.87 µM	2.21 µM	10.3 µM	6 µM	–	–	3.52 µM	–
COc1ccccc1C1CC(C)=NN1C(=O)CN(C(C)C)C(C)C (configuration not stated)	5.2 µM	34.2 µM	21.5 µM	8.4 µM	–	–	14.2 µM	–
CC(=O)Oc1ccccc1C1CC(C)=NN1C(=O)CCl (configuration not stated)	3.58 µM	6.81 µM	3.01 µM	2.52 µM	1840 µM	2530 µM	1.27 µM	–
CC(=O)Oc1ccccc1C1CC(C)=NN1C(=O)CN1CCC(O)CC1 (configuration not stated)	25.6 µM	9.8 µM	3.51 µM	12.3 µM	2510 µM	2230 µM	5.69 µM	–
O=C(CN1CCSCC1)N1N=C(c2cc3ccccc3oc2=O)CC1c1ccccc1 (configuration not stated)	4 µM	8.2 µM	10.3 µM	8.96 µM	–	–	3.3 µM	–
